Assay outcomes: PubChem, several laboratories
Most compounds without a hit are left out; they make up all but 2.2% or so of the library.
bCat nuc transl: modulators of beta-catenin nuclear translocation, primary screen, imaging, HeLa cells, immunofluorescence, high-content; nuclear translocation activity, % at 5 µM; hit rate 0.3% among 190,000;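 active = nuclear translocation activity above 50% at 5 µM, with a well cell count of 50 or more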;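 also: per-cell ratio of nuclear to cytoplasmic median beta-catenin stain intensity; plate controls were DMSO negative control for no effect and GSK-3 inhibitor IX positive control for full effect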
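Read-out: Nuclear/cytoplasmic beta-catenin signal ratio, % activation | Assay system: Human HeLa cell line | Times: 24 h compound exposure at 37°C, 5% CO2 | Signal: Fluorescence imaging of beta-catenin antibody stain plus DAPI | Dosing: 5 µM primary, 0.02–20 µM confirmation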
BaF3 parental: parental Ba/F3 cell viability inhibition, counter-screen for JAK2V617F inhibitor project, murine pro-B, CellTiter-Glo luminescence | CellTiter-Glo ATP luminescence | hit rate 1.1% among 220,000 | AID 1486, 2009 | inhibition, % at 5.6 µM;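 active = inhibition above a per-campaign cutoff, the mean inhibition of all tested compounds plus 3 SD, cut at about 27% in these data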;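 also: 0% = DMSO wells and 100% = JAK Inhibitor I control wells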
MT stabilize HCS: microtubule stabilizers in HeLa cells, primary screen, imaging, high-content imaging. HeLa tubulin immunostaining HCS, 24 h; share of cells brighter than vehicle mean+2SD. AID 2205, 2009. hit rate 0.83% among 200,000. % tubulin-high responders, % at 10 µM;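 active = plate Z-score above 3 for both tubulin-high and condensed-nucleus cell shares, with cell loss under 80%, at 10 µM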;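 also: anti alpha tubulin signal scored within the nucleus-defined area of each cell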
Ba/F3 V617F tox: reduced viability of JAK2V617F-dependent Ba/F3 cells, primary screen, JAK2V617F inhibitor project, cell-based, Ba/F3 EpoR-JAK2V617F, luminescence; ATP luminescence; inhibition, % at 5.6 µM; hit rate 1.1% among 220,000; AID 1446, 2008;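 active = inhibition above the campaign mean plus 3 SD over all tested compounds, cut at about 24% in these data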;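 also: cytokine-independent growth of Ba/F3 cells driven by EpoR plus mutant JAK2; 0% = DMSO-treated cells and 100% = JAK inhibitor I control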
IEC-6 cytotox: cytotoxicity in IEC-6 intestinal epithelial cells, primary screen, cytotoxicity control for KLF5 inhibitor project, cell-based, luminescence. IEC-6 cytotoxicity, luminescence viability. inhibition, % at 5 µM. hit rate 0.78% among 290,000; in the data active = inhibition above about 22%;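 also: 0% = plate median of test compound wells and 100% = cytotoxic reference compound wells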
APP 5UTR inh: inhibitors of APP translation via 5'UTR reporter, primary screen, APP 5'UTR luciferase, SH-SY5Y cells | hit rate 0.82% among 190,000 | inhibition, % at 2 µM | SH-SY5Y APP 5'UTR-luciferase reporter, luminescence | AID 1285, 2008;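 active = inhibition above a set limit, derived from the sample mean plus 3 SD, cut at about 45% in these data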
* hit, by the source's call; u = inconclusive; x = no result shown.

SMILES | bCat nuc transl | BaF3 parental | MT stabilize HCS | Ba/F3 V617F tox | IEC-6 cytotox | APP 5UTR inh
C=C(C)COc1ccc(-c2n[nH]c(C)c2-c2ccc(OC)cc2)c(O)c1 | 6 | 0 | 30* | 0 | -5 | 5
COc1ccc(/C=N/NC(=O)c2cccc(Br)c2)cc1Cn1cc(Cl)cn1 | x | 5 | 41* | 1 | 6 | 0
C(=C\c1ccccc1)/C=N/Nc1nc2ccccc2[nH]1 | 21 | 0 | 13* | -3 | 6 | -137
O=C(Oc1ccc(Br)cc1C(=S)N1CCCCC1)c1cc([N+](=O)[O-])cc([N+](=O)[O-])c1 | -4 | 1 | 3 | -3 | 0 | 50*
CC(=O)Oc1ccc(N2C(=O)c3cccc4c([N+](=O)[O-])ccc(c34)C2=O)cc1 | x | x | x | x | 7 | x
CCc1nnc(N/N=C/c2c(C)[nH]c3ccccc23)n1N | 0 | 13 | 3 | 19 | 102* | -17
O=C(CCS(=O)(=O)c1ccc(Br)cc1)NC1CCCCCC1 | x | x | x | x | -3 | x
CCn1c(SCC(=O)Nc2ccccc2)nnc1-c1cccs1 | -1 | -3 | x | -3 | -6 | x
Oc1ccccc1N=Nc1ccccc1O | 3 | 3 | 12 | 6 | -3 | 83*
COc1cc(NC(=O)c2cc(-c3cccs3)on2)cc(OC)c1OC | 2 | 3 | 54* | -1 | 17 | 2
Cc1ccc(-c2cc(C(=O)NN=C3CCCC3)c3ccccc3n2)cc1 | -1 | -2 | 2 | 0 | -1 | -10
COC(=O)Cc1ccc(NC(=O)c2ccc(C(C)(C)C)cc2)cc1 | x | -1 | 1 | -3 | 5 | 84*
CCOC(=O)C1CCN(Cc2ccc(O)c3ncccc23)CC1 | -3 | 50* | 4 | 82* | 1 | 41
Brc1cccc(CNCC2CCCO2)c1 (centres undefined) | x | x | x | x | -1 | x
N#CC(C#N)=C1C=CC=CN1/C(=C\c1ccco1)C(=O)c1ccc(Cl)cc1 | 1 | 2 | 4 | 1 | 9 | 96*
Cc1cc(C)n(-c2nc(Nc3ccccc3C)nc(-n3nc(C)cc3C)n2)n1 | 0 | -3 | 3 | -1 | 2 | -11
CCc1nc(N2CCN(Cc3ccc4c(c3)OCO4)CC2)c2oc3ccccc3c2n1 | 116* | 6 | 48* | 4 | 7 | 17
COC(=O)C(CO)Nc1ncnc2onc(-c3ccc(F)cc3)c12 (centres undefined) | x | x | x | x | -9 | x
CC(C)Cc1ccc(C(C)C(=O)Nc2nccs2)cc1 (centres undefined) | -3 | 3 | 2 | -3 | -3 | -4
COc1cccc2c1C(=O)c1c(O)c3c(c(O)c1C2=O)C[C@@](O)(C(=O)CO)C[C@@H]3O[C@H]1C[C@H](N)[C@H](O)[C@H](C)O1 | u | 101* | 81 | 102* | 94* | 95*
O=C1SCCC1NS(=O)(=O)c1ccc([N+](=O)[O-])cc1 (centres undefined) | x | x | x | x | -9 | x
Cc1ccc(C(OCC(C)(C)C[N+](C)(C)C)c2ccccc2)cc1 (centres undefined) | -1 | 58* | 4 | 27* | -1 | 10
CC1OC(OC2C(CO)OC(OC3C(CO)OC(O)C(O)C3O)C(O)C2O)C(O)C(O)C1N[C@@H]1C=C(CO)[C@@H](O)C(O)[C@H]1O (some centres undefined) | x | x | x | x | -8 | x
COc1ccc(CC(=O)NC2CCCCCC2)c(OC)c1 | x | x | x | x | -2 | x
CC1CCN(CCc2nc3cc(NC(=O)COc4ccc([N+](=O)[O-])cc4)ccc3n2C)CC1 | x | x | x | x | 1 | x
SMILES | bCat nuc transl | BaF3 parental | MT stabilize HCS | Ba/F3 V617F tox | IEC-6 cytotox | APP 5UTR inh
Cc1cc(C)c(C)c(S(=O)(=O)NCCCN2CCOCC2)c1C | -1 | 90* | 1 | 4 | 4 | 11
O=C(CNc1ccccc1)N/N=C/c1c[nH]c2ccccc12 | 19 | 0 | 16* | -3 | 0 | 8
Cc1ccc(Nc2nc(N)nc(CN3CCC(C)CC3)n2)c(C)c1 | x | 89* | 3 | -2 | 6 | -16
CC(C)N(C)Cc1nnnn1CC(=O)NCCc1cccc(C(F)(F)F)c1 | x | x | x | x | 6 | x
COc1cc2c(cc1OC)C(c1cccs1)N(C(=O)c1ccc(S(=O)(=O)N(C)C)cc1)CC2 (centres undefined) | -1 | -10 | x | -2 | -1 | x
CSCC(=O)N1CCc2ccc(NC(=O)c3ccccc3Cl)cc2C1 | x | x | x | x | 4 | x
Cc1nn(-c2ccc(N3CCOCC3)nn2)c(C)c1CCC(=O)NCc1ccc(F)cc1 | x | x | x | x | 1 | x
COc1cccc(OC)c1-c1nn2c(-c3cc(-c4ccccc4)n[nH]3)nnc2s1 | 37 | 5 | 40* | 4 | 1 | 8
Cc1ccc(S(=O)(=O)N2CCN(C(=O)CSC3CCCC3)CC2)c(C)c1 | x | 94* | 4 | 5 | 4 | 0
Cc1cc(NC(=O)CSc2nnc(-c3ccccc3)c(-c3ccccc3)n2)no1 | 2 | 3 | 22* | -2 | -4 | 63*
CCOc1ncccc1C(=O)N1CCN(C(=O)c2ccccc2)CC1 | 0 | 0 | 3 | -6 | -4 | -5
CC(=O)c1ccc(OCCCC(=O)NCCc2ccccc2)cc1 | x | x | x | x | 2 | x
Cn1ccnc1C(=O)c1cc(SCC(=O)NCc2ccccc2)nc2ccccc12 | -2 | 2 | 16* | -2 | 4 | -6
Cc1cc(C(=O)NC2CCCc3c2cnn3-c2ccc(C)c(C)c2)nc(C)n1 (centres undefined) | x | x | x | x | 3 | x
O=C1CC(c2cccc([N+](=O)[O-])c2)c2cc3c(cc2N1)CCC3 (centres undefined) | 0 | 8 | 26* | 2 | 3 | -1
CC(C)CCNC(=O)c1cc(-c2ccncc2)nc2ccc(S(=O)(=O)N3CCOCC3)cc12 | -4 | 0 | 17* | -1 | -7 | -8
COc1ccc(C2(c3ccc(OC)cc3)NC(=O)NC2=O)cc1 | x | x | x | x | 0 | x
Cc1ccc(CNC(=O)CCc2nnc3ccc(N4CCC5(CC4)OCCO5)nn23)cc1 | x | x | x | x | -1 | x
CCCn1c2c(c(O)c(C(=O)Nc3nc4ccccc4s3)c1=O)CCCC2 | 1 | 81* | 2 | 5 | 5 | -6
CCc1ccc(/C=C2\SC(=S)N(CCC(=O)NC3=NCCS3)C2=O)cc1 | -2 | -2 | 3 | -2 | 0 | 53*
Cc1cc(C)n(CCC(=O)N/N=C/c2ccc(O)cc2)n1 | -2 | 5 | 3 | -2 | -2 | 16
CCC/C(C)=N/NC(=O)c1ccccc1O | 1 | 8 | 3 | -2 | -4 | 11
CCOC(=O)C(=O)Nc1ncc(Cl)s1 | 2 | -1 | x | -3 | -5 | x
COc1ccc(C2(c3ccc(OC)cc3)NC(=O)N(CC(=O)Nc3cc(C)ccc3OC)C2=O)cc1 | x | x | x | x | 0 | x
O=C1CC(c2ccccc2F)c2cc3c(cc2N1)CCC3 (centres undefined) | 131* | 77* | 44* | 63* | 16 | 64*
CN(C)CCCN(Cc1ccccc1)C(=S)Nc1cccc(C(F)(F)F)c1 | -2 | 10 | 6 | -1 | 2 | -13
